Measurements taken from the RNAGym collection of RNA variant scans (doi:10.1126/science.aae0568).
Variants at the floor of the assay were thinned out.

B1: tRNA (parent)
chain: GUUCCGUUGGCGUAAUGGUAACGCGUCUCCCUCCUAAGGAGAAGACUGCGGGUUCGAGUCCCGUACGGAACG

Variants of: B1
Experiment: yeast fitness relative to wild type (ratio to wild type); higher = fitter; tRNA-Arg(CCU), competitive growth, 37 C, YPD
Procedure, shortened: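 Gene amplicons from the start population and from each of six end populations were read by 100-nucleotide paired-end sequencing. Those end populations came from pooled Saccharomyces cerevisiae strains carrying tRNA-Arg(CCU) gene variants at the native locus, competed in YPD at 37°C for 24 hours. Fitness relative to wild type was worked out from changes in genotype frequencies. Genotypes needed ≥ 100 starting reads, and estimates < 0.5 were set to 0.5.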

Row | Variant | yeast fitness
1 | U7A G9C C24A A43U G52A C60G A69U A70C | ≤ 0.5
2 | U7A G9C C30U C34G G68C | 0.56
3 | U7A G9C G17C | 0.55
4 | U7A G9C G17C C61U C62G A65C | ≤ 0.5
5 | U7A G9C G17C G48A A69C | ≤ 0.5
6 | U7A G9C G17C G48A G68C | ≤ 0.5
7 | U7A G9C U13C G58C A65C A69G | ≤ 0.5
8 | U7A G10A A15U | 0.568
9 | U7A G10A A20C C29A | 0.543
10 | U7A G10A A20C C29A C55G G63C | ≤ 0.5
11 | U7A G10A C30A A43C C66U | 0.553
12 | U7A G10A C33A A36C A69U | ≤ 0.5
13 | U7A G10A C55U C61G A65G G68A | ≤ 0.5
14 | U7A G10C | 0.617
15 | U7A G10C C22U C27G | 0.577
16 | U7A G10C C22U C27G C66U | ≤ 0.5
17 | U7A G10C C27G U32A | ≤ 0.5
18 | U7A G10C C27G U32A G56A A57U | ≤ 0.5
19 | U7A G10C C30G A36U | ≤ 0.5
20 | U7A G10C C30G C46U | ≤ 0.5
21 | U7A G10C C31G G67U | ≤ 0.5
22 | U7A G10C G41A | ≤ 0.5
23 | U7A G10U | 0.614
24 | U7A G12A | 0.783

Row | Variant | yeast fitness
25 | U7A G12A C30U | ≤ 0.5
26 | U7A G12C A57C | ≤ 0.5
27 | U7A G12C C27G C31A C46A | ≤ 0.5
28 | U7A G12C C27G C31A C46A C62G | ≤ 0.5
29 | U7A G12C C34U C66G | ≤ 0.5
30 | U7A G17A A45C U47A G50A | ≤ 0.5
31 | U7A G17A C24U C34A A40G C61U A69U | ≤ 0.5
32 | U7A G17A U59A | ≤ 0.5
33 | U7A G17C G51A | ≤ 0.5
34 | U7A G18A | 0.689
35 | U7A G23A C24U U35A C60A | 0.632
36 | U7A G23A C55A C61A | ≤ 0.5
37 | U7A G23A G68U | ≤ 0.5
38 | U7A G23C A45G C60G | ≤ 0.5
39 | U7A G23C C46G G51C U53A | ≤ 0.5
40 | U7A G23C C66U | ≤ 0.5
41 | U7A G25A C31U | 0.568
42 | U7A G25C C27G C31U A45U C62U U64C | ≤ 0.5
43 | U7A G25C C27G C31U A45U U64C | ≤ 0.5
44 | U7A G38A A42U G51A U53G C60G | ≤ 0.5
45 | U7A G38A G52C A57C | ≤ 0.5
46 | U7A G39A A45G U47G | 0.623
47 | U7A G41A | 0.634
48 | U7A G41A C61A | ≤ 0.5

Row | Variant | yeast fitness
49 | U7A G44A | 0.755
50 | U7A G44C | 0.718
51 | U7A G44C C61A C62U C66U | ≤ 0.5
52 | U7A G44C C66U | ≤ 0.5
53 | U7A G50A C60G U64G | ≤ 0.5
54 | U7A G50A C62U A69C | 0.614
55 | U7A G50C A57C C61U | ≤ 0.5
56 | U7A G51A G52A | 0.536
57 | U7A G51A G52A A70G | ≤ 0.5
58 | U7A G52A A69C | ≤ 0.5
59 | U7A G58A | 0.635
60 | U7A G63A | 0.668
61 | U7A U8A C11G G56A A69U | 0.548
62 | U7A U8A G10C C27G C34G A42G C55U | ≤ 0.5
63 | U7A U8A G10C C27G C34G A43G C55U | ≤ 0.5
64 | U7A U8A G25A A40C C60U | ≤ 0.5
65 | U7A U8A G41A A70U | ≤ 0.5
66 | U7A U8C G9A C33U | ≤ 0.5
67 | U7A U8C G17A C27G C29U A43C G52A | ≤ 0.5
68 | U7A U8C G17A C27G C29U U32C A43C G52A | ≤ 0.5
69 | U7A U8G A36U A43U | ≤ 0.5
70 | U7A U8G C22U C30U A42G C61A | ≤ 0.5
71 | U7A U8G C30G C66U | ≤ 0.5
72 | U7A U13A A21U A45U | 0.649

Row | Variant | yeast fitness
73 | U7A U13G C55G | ≤ 0.5
74 | U7A U16C | 0.751
75 | U7A U16C A21U U26A C46U | 0.681
76 | U7A U16C A21U U26A C46U C60U | 0.55
77 | U7A U16C G17A C29U C31A C55A | ≤ 0.5
78 | U7A U16C G17A C29U C31A G51U C66G G67U | ≤ 0.5
79 | U7A U16C G17A C34G A45C G52C | ≤ 0.5
80 | U7A U16C G23A C24U U35A C60A A69C | ≤ 0.5
81 | U7A U19A A69C | 0.502
82 | U7A U19A C29A G68C | ≤ 0.5
83 | U7A U19C A43G C60G | ≤ 0.5
84 | U7A U19G A21U G67A | ≤ 0.5
85 | U7A U19G G58A | ≤ 0.5
86 | U7A U28G C30A G52A | 0.595
87 | U7A U32A C61G | ≤ 0.5
88 | U7A U35C A42G C60U | 0.561
89 | U7A U47A C55G G68A | ≤ 0.5
90 | U7A U53A | ≤ 0.5
91 | U7A U53A A65C A70G | ≤ 0.5
92 | U7A U53A A69C | 0.545
93 | U7A U54A | 0.506
94 | U7A U59A | 0.778
95 | U7A U59C | 0.662
96 | U7A U64C | 0.829

Row | Variant | yeast fitness
97 | U7C A14C A65C | 0.533
98 | U7C A14C G18A A43C A57U G63A | ≤ 0.5
99 | U7C A14C G63C | 0.573
100 | U7C A14G C29U C31U C33U | 0.592
101 | U7C A14G C29U C31U C33U C55U | ≤ 0.5
102 | U7C A14G G17A A69U | 0.553
103 | U7C A14G G17A G48C A70U | ≤ 0.5
104 | U7C A14G U19G C29G C49A G52C | ≤ 0.5
105 | U7C A14G U19G C29G C49A G52C G63A | ≤ 0.5
106 | U7C A15C | 0.639
107 | U7C A15G C27U C29U | ≤ 0.5
108 | U7C A15G G17A A65C A70G | ≤ 0.5
109 | U7C A20C | 0.844
110 | U7C A20G A21G | 0.562
111 | U7C A20G A37C C60G A65U A70C | ≤ 0.5
112 | U7C A20G A40U | 0.597
113 | U7C A20G C61U | 0.587
114 | U7C A20U A36G A40U | ≤ 0.5
115 | U7C A20U A36G C62U | ≤ 0.5
116 | U7C A20U C34G A36C C55U A65U | ≤ 0.5
117 | U7C A21C C27U | ≤ 0.5
118 | U7C A21C C31A | ≤ 0.5
119 | U7C A21C C34A U35G G44C C61G | ≤ 0.5
120 | U7C A21C C34G U35G G44C C61G | 0.636

Row | Variant | yeast fitness
121 | U7C A21G G41C U53C U64A | ≤ 0.5
122 | U7C A21U A36U A37C | ≤ 0.5
123 | U7C A21U C24A C62U U64C | 0.661
124 | U7C A36G | 0.888
125 | U7C A36G A43U C62G | 0.603
126 | U7C A36G A57U | 0.566
127 | U7C A36U C49G | 0.744
128 | U7C A36U G50C C60A | 0.57
129 | U7C A37C A40C A45U A57C | 0.573
130 | U7C A37C C61G | ≤ 0.5
131 | U7C A37G A42C C49G C61U G63A | ≤ 0.5
132 | U7C A37G A42C C49G C66G A70U | ≤ 0.5
133 | U7C A37G C55A G58C | ≤ 0.5
134 | U7C A37U | 0.625
135 | U7C A40G A43C | 0.77
136 | U7C A40G G52A A65C | ≤ 0.5
137 | U7C A40U A42U U54A | 0.661
138 | U7C A42C C55U | ≤ 0.5
139 | U7C A42G | 0.716
140 | U7C A42G U54C | 0.549
141 | U7C A42U A43G | 0.53
142 | U7C A43C C49A G56A | ≤ 0.5
143 | U7C A43U C49G | ≤ 0.5
144 | U7C A45C | 0.761

Row | Variant | yeast fitness
145 | U7C A45C G50A C62U | 0.547
146 | U7C A45U | 0.837
147 | U7C A65C | 0.912
148 | U7C A65G | 0.95
149 | U7C A65U A69C | 0.532
150 | U7C A69C | 0.921
151 | U7C A69G | 0.817
152 | U7C A70C | 0.742
153 | U7C A70U | 0.692
154 | U7C C11A G67U | ≤ 0.5
155 | U7C C11G C24A U47A U64C G67U | ≤ 0.5
156 | U7C C11G C24U G48A G63A | ≤ 0.5
157 | U7C C11G U13A C29U A69U | ≤ 0.5
158 | U7C C11G U13G C30U | ≤ 0.5
159 | U7C C11G U26C | ≤ 0.5
160 | U7C C11U C34A A45C G68A | ≤ 0.5
161 | U7C C11U C61U A65G G68C | ≤ 0.5
162 | U7C C11U G39C A45U C61U | ≤ 0.5
163 | U7C C11U G39C A45U G67A | ≤ 0.5
164 | U7C C11U U19G C29U U32C C34G G52C A70G | ≤ 0.5
165 | U7C C22G A40U A69C | 0.574
166 | U7C C22U C31A G38A C46G G67C | ≤ 0.5
167 | U7C C24A | 0.623
